Laboratory results as given in ChEMBL document CHEMBL1153560, “In vitro activities of doripenem and six comparator drugs against 423 aerobic and anaerobic bacterial isolates from infected diabetic foot wounds” (2008).
Converted amounts (≈) assume the structure as drawn.

Experiments:
Type in all cases: functional
[1] = system: Prevotella bivia; test: Antibacterial activity against Prevotella bivia isolated from patient with diabetic foot infection after 44 to 48 hrs by agar dilution method
Method in brief: (§1)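 CLSI M11-A7 agar dilution: serial twofold drug dilutions made on the test day and added to molten agar. Spots of 10^5 CFU were applied by replicator, with drug-free control plates inoculated before and after each set. Incubation was 44 to 48 h at 37°C in an anaerobic chamber. MIC was the lowest concentration giving no growth or a marked change in growth versus controls.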

[2] = system: Clostridium perfringens; test: Antibacterial activity against Clostridium perfringens isolated from patient with diabetic foot infection after 44 to 48 hrs by agar dilution method
Method in brief: (§2)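 Agar dilution per CLSI M11-A7. Twofold drug dilutions made on the test day and added to molten agar. Replicator-applied inoculum of 10^5 CFU/spot. Drug-free control plates inoculated before and after each drug set. Incubation at 37°C for 44 to 48 h, anaerobic chamber. MIC taken as the lowest concentration giving no growth or a marked change in growth versus controls.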

[3] = system: Anaerocolumna aminovalerica; test: Antibacterial activity against Clostridium aminovalericum isolated from patient with diabetic foot infection after 44 to 48 hrs by agar dilution method; method in brief: as §1
[4] = system: Clostridium cadaveris; test: Antibacterial activity against Clostridium cadaveris isolated from patient with diabetic foot infection after 44 to 48 hrs by agar dilution method; method in brief: as §1
[5] = system: [Clostridium] innocuum; test: Antibacterial activity against Clostridium innocuum isolated from patient with diabetic foot infection after 44 to 48 hrs by agar dilution method; method in brief: as §1
[6] = system: Lacrimispora sphenoides; test: Antibacterial activity against Clostridium sphenoides isolated from patient with diabetic foot infection after 44 to 48 hrs by agar dilution method; method in brief: as §1
[7] = system: Cutibacterium acnes; test: Antibacterial activity against Propionibacterium acnes isolated from patient with diabetic foot infection after 44 to 48 hrs by agar dilution method; method in brief: as §1
[8] = system: Anaerococcus prevotii; test: Antibacterial activity against Anaerococcus prevotii isolated from patient with diabetic foot infection after 44 to 48 hrs by agar dilution method; method in brief: as §1
[9] = system: Anaerococcus tetradius; test: Antibacterial activity against Anaerococcus tetradius isolated from patient with diabetic foot infection after 44 to 48 hrs by agar dilution method; method in brief: as §1
[10] = system: Finegoldia magna; test: Antibacterial activity against Finegoldia magna isolated from patient with diabetic foot infection after 44 to 48 hrs by agar dilution method; method in brief: as §1
[11] = system: Peptoniphilus asaccharolyticus; test: Antibacterial activity against Peptoniphilus asaccharolyticus isolated from patient with diabetic foot infection after 44 to 48 hrs by agar dilution method; method in brief: as §1
[12] = system: Peptostreptococcus anaerobius; test: Antibacterial activity against Peptostreptococcus anaerobius isolated from patient with diabetic foot infection after 44 to 48 hrs by agar dilution method; method in brief: as §1
[13] = system: Parvimonas micra; test: Antibacterial activity against Peptostreptococcus micros isolated from patient with diabetic foot infection after 44 to 48 hrs by agar dilution method; method in brief: as §1
[14] = system: Bacteroides fragilis; test: Antibacterial activity against Bacteroides fragilis isolated from patient with diabetic foot infection after 44 to 48 hrs by agar dilution method; method in brief: as §1
[15] = system: Bacteroides caccae; test: Antibacterial activity against Bacteroides caccae isolated from patient with diabetic foot infection after 44 to 48 hrs by agar dilution method; method in brief: as §1
[16] = system: Bacteroides ovatus; test: Antibacterial activity against Bacteroides ovatus isolated from patient with diabetic foot infection after 44 to 48 hrs by agar dilution method; method in brief: as §1
[17] = system: Bacteroides fragilis; test: Antibacterial activity against Bacteroides fragilis isolated from patient with diabetic foot infection assessed as percent resistant isolates after 44 to 48 hrs by agar dilution method; method in brief: as §2
[18] = system: Bacteroides caccae; test: Antibacterial activity against Bacteroides caccae isolated from patient with diabetic foot infection assessed as percent resistant isolates after 44 to 48 hrs by agar dilution method; method in brief: as §2
[19] = system: Bacteroides ovatus; test: Antibacterial activity against Bacteroides ovatus isolated from patient with diabetic foot infection assessed as percent resistant isolates after 44 to 48 hrs by agar dilution method; method in brief: as §2
[20] = system: Bacteroides thetaiotaomicron; test: Antibacterial activity against Bacteroides thetaiotaomicron isolated from patient with diabetic foot infection after 44 to 48 hrs by agar dilution method; method in brief: as §1
[21] = system: Bacteroides uniformis; test: Antibacterial activity against Bacteroides uniformis isolated from patient with diabetic foot infection after 44 to 48 hrs by agar dilution method; method in brief: as §1
[22] = system: Phocaeicola vulgatus; test: Antibacterial activity against Bacteroides vulgatus isolated from patient with diabetic foot infection after 44 to 48 hrs by agar dilution method; method in brief: as §1
[23] = system: Parabacteroides merdae; test: Antibacterial activity against Parabacteroides merdae isolated from patient with diabetic foot infection after 44 to 48 hrs by agar dilution method; method in brief: as §1
[24] = system: Porphyromonas asaccharolytica; test: Antibacterial activity against Porphyromonas asaccharolyticus isolated from patient with diabetic foot infection after 44 to 48 hrs by agar dilution method; method in brief: as §1
[25] = system: Bacteroides uniformis; test: Antibacterial activity against Bacteroides uniformis isolated from patient with diabetic foot infection assessed as percent resistant isolates after 44 to 48 hrs by agar dilution method; method in brief: as §2
[26] = system: Parabacteroides distasonis; test: Antibacterial activity against Parabacteroides distasonis isolated from patient with diabetic foot infection assessed as percent resistant isolates after 44 to 48 hrs by agar dilution method; method in brief: as §2
[27] = system: Parabacteroides merdae; test: Antibacterial activity against Parabacteroides merdae isolated from patient with diabetic foot infection assessed as percent resistant isolates after 44 to 48 hrs by agar dilution method; method in brief: as §2
[28] = system: Porphyromonas somerae; test: Antibacterial activity against Porphyromonas somerae isolated from patient with diabetic foot infection assessed as percent resistant isolates after 44 to 48 hrs by agar dilution method; method in brief: as §2
[29] = system: Prevotella bivia; test: Antibacterial activity against Prevotella bivia isolated from patient with diabetic foot infection assessed as percent resistant isolates after 44 to 48 hrs by agar dilution method; method in brief: as §2
[30] = system: Anaerocolumna aminovalerica; test: Antibacterial activity against Clostridium aminovalericum isolated from patient with diabetic foot infection assessed as percent resistant isolates after 44 to 48 hrs by agar dilution method; method in brief: as §2
[31] = system: Clostridium cadaveris; test: Antibacterial activity against Clostridium cadaveris isolated from patient with diabetic foot infection assessed as percent resistant isolates after 44 to 48 hrs by agar dilution method; method in brief: as §2
[32] = system: Clostridium malenominatum; test: Antibacterial activity against Clostridium malenominatum isolated from patient with diabetic foot infection assessed as percent resistant isolates after 44 to 48 hrs by agar dilution method; method in brief: as §2
[33] = system: Anaerococcus prevotii; test: Antibacterial activity against Anaerococcus prevotii isolated from patient with diabetic foot infection assessed as percent resistant isolates after 44 to 48 hrs by agar dilution method; method in brief: as §2
[34] = system: Finegoldia magna; test: Antibacterial activity against Finegoldia magna isolated from patient with diabetic foot infection assessed as percent resistant isolates after 44 to 48 hrs by agar dilution method; method in brief: as §2
[35] = system: Peptoniphilus asaccharolyticus; test: Antibacterial activity against Peptoniphilus asaccharolyticus isolated from patient with diabetic foot infection assessed as percent resistant isolates after 44 to 48 hrs by agar dilution method; method in brief: as §2
[36] = system: Peptostreptococcus anaerobius; test: Antibacterial activity against Peptostreptococcus anaerobius isolated from patient with diabetic foot infection assessed as percent resistant isolates after 44 to 48 hrs by agar dilution method; method in brief: as §2
[37] = system: Parvimonas micra; test: Antibacterial activity against Peptostreptococcus micros isolated from patient with diabetic foot infection assessed as percent resistant isolates after 44 to 48 hrs by agar dilution method; method in brief: as §2

CCC[C@@H]1C[C@@H](C(=O)N[C@@H]([C@H]2O[C@H](SC)[C@H](O)[C@@H](O)[C@H]2O)[C@H](C)Cl)N(C)C1 [CLINDAMYCIN]
MIC50 [1]: ≤ 0.03 µg/mL
MIC90 [1]: > 64 µg/mL
MIC50 [2]: 1 µg/mL (≈ 2.35 µM)
MIC90 [2]: 1 µg/mL (≈ 2.35 µM)
MIC50 [3]: 0.5 µg/mL (≈ 1.18 µM)
MIC90 [3]: 16 µg/mL (≈ 37.6 µM)
MIC50 [4]: 0.5 µg/mL (≈ 1.18 µM)
MIC90 [4]: 16 µg/mL (≈ 37.6 µM)
MIC50 [5]: 0.5 µg/mL (≈ 1.18 µM)
MIC90 [5]: 16 µg/mL (≈ 37.6 µM)
MIC50 [6]: 0.5 µg/mL (≈ 1.18 µM)
MIC90 [6]: 16 µg/mL (≈ 37.6 µM)
MIC50 [7]: ≤ 0.03 µg/mL
MIC90 [7]: 2 µg/mL (≈ 4.71 µM)
MIC50 [8]: 0.125 µg/mL (≈ 0.294 µM)
MIC90 [8]: 64 µg/mL (≈ 151 µM)
MIC50 [9]: 0.125 µg/mL (≈ 0.294 µM)
MIC90 [9]: 64 µg/mL (≈ 151 µM)
MIC50 [10]: 0.5 µg/mL (≈ 1.18 µM)
MIC90 [10]: 2 µg/mL (≈ 4.71 µM)
MIC50 [11]: 0.125 µg/mL (≈ 0.294 µM)
MIC90 [11]: > 64 µg/mL
MIC50 [12]: 0.125 µg/mL (≈ 0.294 µM)
MIC90 [12]: 0.5 µg/mL (≈ 1.18 µM)
MIC50 [13]: 0.125 µg/mL (≈ 0.294 µM)
MIC90 [13]: 0.5 µg/mL (≈ 1.18 µM)
MIC50 [14]: 0.5 µg/mL (≈ 1.18 µM)
MIC90 [14]: 2 µg/mL (≈ 4.71 µM)
MIC50 [15]: 2 µg/mL (≈ 4.71 µM)
MIC90 [15]: > 64 µg/mL
MIC50 [16]: 2 µg/mL (≈ 4.71 µM)
MIC90 [16]: > 64 µg/mL
Activity [17]: 10%
Activity [18]: 20%
Activity [19]: 20%
MIC50 [20]: 2 µg/mL (≈ 4.71 µM)
MIC90 [20]: > 64 µg/mL
MIC50 [21]: 2 µg/mL (≈ 4.71 µM)
MIC90 [21]: > 64 µg/mL
MIC50 [22]: 2 µg/mL (≈ 4.71 µM)
MIC90 [22]: > 64 µg/mL
MIC50 [23]: 2 µg/mL (≈ 4.71 µM)
MIC90 [23]: > 64 µg/mL
MIC50 [24]: ≤ 0.03 µg/mL
MIC90 [24]: 64 µg/mL (≈ 151 µM)
Activity [25]: 20%
Activity [26]: 20%
Activity [27]: 20%
Activity [28]: 12%
Activity [29]: 21%
Activity [30]: 23%
Activity [31]: 23%
Activity [32]: 23%
Activity [33]: 18%
Activity [34]: 0%
Activity [35]: 25%
Activity [36]: 0%
Activity [37]: 0%
